Experiment [1] is filed under the species Mus musculus. In words: Compound was evaluated for analgesic activity, in male albino Swiss-Webster mice with hotplate test and maximum level of analgesia reached is evaluated. It is filed as functional. The essentials: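 Mouse hot-plate at 52.5 ± 0.1 °C with a 45 s cutoff. Each compound was given at its maximal nontoxic dose, defined as no visible behavioural change to blinded observers. Efficacy = (max reaction time − pretest)/(same for morphine-HCl 8 mg/kg sc) × 100.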

Experiment [2] concerns Mus musculus. The experiment in a line: Analgesic potency was evaluated as Effective Dose 50 after subcutaneous administration. Standard error given in parenthesis. To be noted: sc. It is filed as functional. The essentials: (§1)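 Mouse hot-plate assay after Woolfe, with the plate held at 52.5 ± 0.1 °C and a 45 s cutoff. Groups held 8–20 mice. Analgesic potency is expressed as the ED50.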

Experiment [3] deals with Mus musculus. In words: Analgesic potency was evaluated as effective dose after subcutaneous administration. It is filed as functional. In short, it runs like this: as §1
Experiment [4] deals with Muscarinic acetylcholine receptor. The experiment in a line: The compound is evaluated for binding affinity against central muscarinic receptor by using [3H]- QNB as radioligand. Format: protein assay.
The species named for experiment [5] is Mus musculus. In words: Analgesic activity in male albino Swiss-Webster mice in hotplate test. It is filed as functional. More on the design: unit not given here. The essentials:
as §1

Setting [6] is: Mus musculus, sc, read-out: ED50.

As a reminder, the ED50 is the dose at which the effect has come halfway, by size or by number of responders. `CN1C2CCC1CC(OC(=O)CCOc1ccccc1)C2.O=C(O)/C=C\C(=O)O` (stereo not given) registered an Analgesic activity in the experiment listed under Mus musculus [1] of 28. For the same compound, the ED50 with Mus musculus [2] came to 22 mg/kg.
What is called Ki is the dissociation constant of the complex between target and ligand, obtained from inhibition or displacement. For `CCC(Oc1ccc(Cl)cc1)C(=O)OC1CC2CCC(C1)N2C.O=C(O)/C=C\C(=O)O` (racemic), in the experiment with Mus musculus [3] (setting [6]), the ED50 came out at 20 mg/kg. Besides, in experiment [4], the Ki came out at 174 nM. Further, the Analgesic activity in the experiment listed under Mus musculus [5] was 99.
As for `CC(Oc1ccc(Cl)cc1)C(=O)OC1CC2CCC(C1)N2C.O=C(O)/C=C\C(=O)O` (racemic), the ED50 with Mus musculus [3] (setting [6]) was 32 mg/kg. This compound registered an Analgesic activity in the experiment filed under Mus musculus [1] of 90.
In turn, `CCC(Sc1ccccc1)C(=O)OC1CC2CCC(C1)N2C` (racemic) gave an ED50 with Mus musculus [3] of 18 mg/kg. The Ki in experiment [4] was found to be 22.7 nM. The Analgesic activity in the experiment listed under Mus musculus [5] amounted to 103.
